Source: ChEMBL document CHEMBL3351626, “Discovery, structure-activity relationship studies, and anti-nociceptive effects of 1-phenyl-3,6,6-trimethyl-1,5,6,7-tetrahydro-4H-indazol-4-one as novel opioid receptor agonists” (Bioorg Med Chem, 2014)
Active and inactive are the calls of the source. The calls are words filed in the database; no cut-off is given here.

Experiments:
Mu-type opioid receptor [1] = target: T1, Mu-type opioid receptor (Homo sapiens, UniProt P35372); format: functional, cell-based, CHO-K1
Mu-type opioid receptor [2] = target: T1, Mu-type opioid receptor; assay: Agonist activity at myc-tagged mu opioid receptor (unknown origin) expressed in AtT-20 cells assessed as induction of membrane potential hyperpolarization in presence of 1 uM naloxone; format: cell-based; conditions: AtT20
Summary of the method: (§1)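 Mouse pituitary AtT-20 cells (endogenous GIRK1/GIRK2) electroporated with myc-MOR plasmid or vehicle and seeded. After 24 h, serum-starved 3 h, then loaded with blue membrane potential dye for 0.5 h at 25 °C. Vehicle or compound added and potassium conductance read as fluorescence over about 175 s.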

Mu-type opioid receptor [3] = target: T1, Mu-type opioid receptor; assay: Agonist activity at human mu opioid receptor expressed in HEK293 cells assessed as inhibition of forskolin-induced cAMP production after 30 mins by HTRF assay; format: functional, cell-based
Mus musculus [4] = assay: Analgesic activity in wild type B6 mouse assessed as basal tail-flick withdrawal latency at 20 mg/kg, iv injected with 10 mg/kg, sc naloxone 5 mins before compound dosing; format: functional, organism-based
Summary of the method: (§2)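 Wild-type B6 mice, n=6 per group. Basal tail-flick latency measured first. […] Latency read at 10, 20, 30, 40, 50 and 60 min after dosing. Test minus basal latency plotted against time and AUC calculated.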

Mus musculus [5] = assay: Analgesic activity in iv dosed wild type B6 mouse assessed as basal tail-flick withdrawal latency; format: functional
Summary of the method: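 Tail-flick instrument nociception test in wild-type B6 mice. Basal latency measured first, then compound given iv (20, 18.4 or 25 mg/kg depending on compound). Latency read at 10, 20, 30, 40, 50 and 60 min after dosing, reported as test latency minus basal latency. AUC of the time-response curve calculated; ED50 by up-and-down method. n=6 per group.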

Mu-type opioid receptor [6] = target: T1, Mu-type opioid receptor; assay: Agonist activity at myc-tagged mu opioid receptor (unknown origin) expressed in AtT-20 cells assessed as induction of membrane potential hyperpolarization; format: cell-based, AtT20
Summary of the method: as §1

Mu-type opioid receptor [7] = target: Mu-type opioid receptor (Rattus norvegicus, UniProt P33535); assay: Displacement of [3H]-naloxone from rat mu opioid receptor expressed in HEK cells after 60 mins; format: cell-based, HEK293
[8] = target: Delta-type opioid receptor (Homo sapiens, UniProt P41143); assay: Agonist activity at human delta opioid receptor expressed in HEK293 cells assessed as inhibition of forskolin-induced cAMP production after 30 mins by HTRF assay; format: functional, cell-based
[9] = target: Kappa-type opioid receptor (Homo sapiens, UniProt P41145); assay: Agonist activity at human kappa opioid receptor expressed in HEK293 cells assessed as inhibition of forskolin-induced cAMP production after 30 mins by HTRF assay; format: functional, cell-based
Summary of the method: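 HEK293 cells stably expressing the mu, delta or kappa opioid receptor, plus parental cells, at 2000 cells/well in DMEM. Compound in HBSS added with 1 µM forskolin and 100 µM IBMX for 30 min at room temperature. d2-cAMP and anti-cAMP antibody in lysis buffer then added. Read 2 h later: excitation 330 nm, emission 620 and 665 nm.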

Mus musculus [10] = assay: Analgesic activity in wild type B6 mouse assessed as basal tail-flick withdrawal latency at 18.4 mg/kg, iv injected with 10 mg/kg, sc naloxone 5 mins before compound dosing; format: functional, organism-based
Summary of the method: as §2

Mus musculus [11] = assay: Analgesic activity in wild type B6 mouse assessed as basal tail-flick withdrawal latency at 25 mg/kg, iv injected with 10 mg/kg, sc naloxone 5 mins before compound dosing; format: functional, organism-based
Summary of the method: as §2

T1 sequence (P35372 whole entry): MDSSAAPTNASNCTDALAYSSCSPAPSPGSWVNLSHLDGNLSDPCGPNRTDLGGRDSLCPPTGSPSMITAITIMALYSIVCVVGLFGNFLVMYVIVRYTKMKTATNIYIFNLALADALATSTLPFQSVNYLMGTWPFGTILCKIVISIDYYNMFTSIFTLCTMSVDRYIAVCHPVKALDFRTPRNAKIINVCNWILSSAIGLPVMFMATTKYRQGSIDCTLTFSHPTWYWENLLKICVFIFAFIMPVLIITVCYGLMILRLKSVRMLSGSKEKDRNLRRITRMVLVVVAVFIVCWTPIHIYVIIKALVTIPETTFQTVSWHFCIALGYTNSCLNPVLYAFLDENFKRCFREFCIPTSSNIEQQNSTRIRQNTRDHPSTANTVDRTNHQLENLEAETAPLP
Sequence of Kappa-type opioid receptor (P41145 whole entry): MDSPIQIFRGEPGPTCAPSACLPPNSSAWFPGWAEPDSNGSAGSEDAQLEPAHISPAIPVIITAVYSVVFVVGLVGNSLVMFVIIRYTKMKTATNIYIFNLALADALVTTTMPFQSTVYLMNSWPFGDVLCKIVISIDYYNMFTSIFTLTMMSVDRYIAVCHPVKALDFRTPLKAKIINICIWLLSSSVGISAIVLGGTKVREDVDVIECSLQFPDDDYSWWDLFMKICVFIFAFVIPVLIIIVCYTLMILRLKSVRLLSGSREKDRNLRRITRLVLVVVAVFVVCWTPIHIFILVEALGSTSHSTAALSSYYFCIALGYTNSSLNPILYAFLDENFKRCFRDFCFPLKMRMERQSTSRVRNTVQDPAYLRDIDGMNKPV
Sequence of Mu-type opioid receptor (Rattus norvegicus, UniProt P33535) (P33535 whole entry): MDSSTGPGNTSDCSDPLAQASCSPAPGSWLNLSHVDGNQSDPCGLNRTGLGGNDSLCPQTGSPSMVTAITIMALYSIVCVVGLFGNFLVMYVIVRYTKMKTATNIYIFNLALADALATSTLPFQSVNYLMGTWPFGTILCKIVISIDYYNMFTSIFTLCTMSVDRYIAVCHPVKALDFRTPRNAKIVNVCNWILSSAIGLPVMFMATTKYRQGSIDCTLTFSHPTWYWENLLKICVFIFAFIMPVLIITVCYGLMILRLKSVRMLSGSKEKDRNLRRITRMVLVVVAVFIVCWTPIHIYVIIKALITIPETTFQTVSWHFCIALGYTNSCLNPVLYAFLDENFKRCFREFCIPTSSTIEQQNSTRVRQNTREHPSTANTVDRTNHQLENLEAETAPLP
Sequence of Delta-type opioid receptor (P41143 whole entry): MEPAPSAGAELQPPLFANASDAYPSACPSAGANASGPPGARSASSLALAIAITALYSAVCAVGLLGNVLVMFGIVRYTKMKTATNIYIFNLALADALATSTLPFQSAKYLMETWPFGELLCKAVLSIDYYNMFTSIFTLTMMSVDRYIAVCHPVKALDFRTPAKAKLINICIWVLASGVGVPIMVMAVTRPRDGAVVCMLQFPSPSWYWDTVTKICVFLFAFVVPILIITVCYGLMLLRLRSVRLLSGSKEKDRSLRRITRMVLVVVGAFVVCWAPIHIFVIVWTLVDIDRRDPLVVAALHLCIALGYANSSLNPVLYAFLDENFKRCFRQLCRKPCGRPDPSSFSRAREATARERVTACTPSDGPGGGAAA

SMILES: CC1(C)CC(=O)c2c(C(F)(F)F)nn(-c3ccc(Cl)cc3Cl)c2C1
- EC50 (Mu-type opioid receptor [1]): 1540 nM

SMILES: Cc1nn(-c2ccccc2Br)c2c1C(=O)CC(C)(C)C2
- EC50 (Mu-type opioid receptor [1]): 1120 nM

SMILES: Cc1nn(-c2ccc(Br)cc2Br)c2c1C(=O)CC(C)(C)C2
- Activity (Mu-type opioid receptor [2]): inactive
- IC50 (Mu-type opioid receptor [3]): 730 nM
- Activity (Mus musculus [4]): inactive
- ED50 (Mus musculus [5]): 8.4 mg/kg
- EC50 (Mu-type opioid receptor [6]): 5490 nM
- Ki (Mu-type opioid receptor [7]): 470 nM
- EC50 (Mu-type opioid receptor [1]): 41 nM
- IC50 [8]: 1690 nM
- IC50 [9]: 410 nM

SMILES: CCc1ccccc1-n1nc(C)c2c1CC(C)(C)CC2=O
- EC50 (Mu-type opioid receptor [1]): 19000 nM

SMILES: Cc1ccc(C)c(-n2nc(C)c3c2CC(C)(C)CC3=O)c1
- EC50 (Mu-type opioid receptor [1]): 10000 nM

SMILES: CCOC(=O)c1ccccc1-n1nc(C)c2c1CC(C)(C)CC2=O
- EC50 (Mu-type opioid receptor [1]): 30200 nM

SMILES: Cc1nn(-c2cc(Cl)ccc2Cl)c2c1C(=O)CC(C)(C)C2
- EC50 (Mu-type opioid receptor [1]): 2890 nM

SMILES: Cc1ccc(-n2nc(C)c3c2CC(C)(C)CC3=O)c(C)c1
- Ki (Mu-type opioid receptor [7]): 3930 nM
- EC50 (Mu-type opioid receptor [1]): 370 nM

SMILES: Cc1nn(-c2ccc(Br)cc2)c2c1C(=O)CC(C)(C)C2
- EC50 (Mu-type opioid receptor [1]): 9910 nM

SMILES: COc1ccc(-n2nc(C)c3c2CC(C)(C)CC3=O)cc1
- EC50 (Mu-type opioid receptor [1]): 18400 nM

SMILES: Cc1ccccc1-n1nc(C)c2c1CC(C)(C)CC2=O
- EC50 (Mu-type opioid receptor [1]): 4720 nM

SMILES: Cc1cc(Cl)ccc1-n1nc(C)c2c1CC(C)(C)CC2=O
- Ki (Mu-type opioid receptor [7]): > 100000 nM
- EC50 (Mu-type opioid receptor [1]): 370 nM

SMILES: Cc1nn(-c2ccc(Cl)cc2Br)c2c1C(=O)CC(C)(C)C2
- Activity (Mus musculus [10]): inactive
- Activity (Mu-type opioid receptor [2]): inactive
- IC50 (Mu-type opioid receptor [3]): 3300 nM
- ED50 (Mus musculus [5]): 10.9 mg/kg
- EC50 (Mu-type opioid receptor [6]): 100 nM
- Ki (Mu-type opioid receptor [7]): 610 nM
- EC50 (Mu-type opioid receptor [1]): 41 nM
- IC50 [8]: 3380 nM
- IC50 [9]: 570 nM

SMILES: Cc1n[nH]c2c1C(=O)CC(C)(C)C2
- EC50 (Mu-type opioid receptor [1]): > 100000 nM

SMILES: Cc1nn(-c2ccc(Cl)cc2Cl)c2c1C(=O)CCC2
- EC50 (Mu-type opioid receptor [1]): 13600 nM

SMILES: Cc1ccc(-n2nc(C)c3c2CC(C)(C)CC3=O)c(Br)c1
- Activity (Mu-type opioid receptor [2]): inactive
- IC50 (Mu-type opioid receptor [3]): 6000 nM
- ED50 (Mus musculus [5]): 26.6 mg/kg
- EC50 (Mu-type opioid receptor [6]): 200 nM
- Ki (Mu-type opioid receptor [7]): 740 nM
- EC50 (Mu-type opioid receptor [1]): 41 nM
- IC50 [8]: > 100000 nM
- IC50 [9]: 370 nM
- Activity (Mus musculus [11]): inactive

SMILES: Cc1nn(-c2ccc(F)cc2F)c2c1C(=O)CC(C)(C)C2
- EC50 (Mu-type opioid receptor [1]): 10300 nM

SMILES: Cc1nn(-c2ccc(Cl)cc2)c2c1C(=O)CC(C)(C)C2
- EC50 (Mu-type opioid receptor [1]): 13600 nM

SMILES: COC(=O)c1ccc(-n2nc(C)c3c2CC(C)(C)CC3=O)cc1
- EC50 (Mu-type opioid receptor [1]): 10000 nM

SMILES: Cc1cccc(-n2nc(C)c3c2CC(C)(C)CC3=O)c1C
- EC50 (Mu-type opioid receptor [1]): 8900 nM

SMILES: CC1(C)CC(=O)c2c(C3CC3)nn(-c3ccc(Cl)cc3Cl)c2C1
- Ki (Mu-type opioid receptor [7]): 1300 nM
- EC50 (Mu-type opioid receptor [1]): 370 nM

SMILES: Cc1nn(-c2ccc(Cl)cc2Cl)c2c1C(=O)CC(C)(C)C2
- IC50 (Mu-type opioid receptor [3]): 7890 nM
- EC50 (Mu-type opioid receptor [1]): 150 nM
- IC50 [8]: 10000 nM
- IC50 [9]: 2650 nM

SMILES: Cc1nn(-c2ccccc2)c2c1C(=O)CC(C)(C)C2
- EC50 (Mu-type opioid receptor [1]): > 100000 nM

SMILES: Cc1nn(-c2ccccc2Cl)c2c1C(=O)CC(C)(C)C2
- EC50 (Mu-type opioid receptor [1]): 2280 nM

SMILES: Cc1nn(-c2ccc(Br)cc2Br)c2c1C(O)CC(C)(C)C2 (stereo not given)
- IC50 (Mu-type opioid receptor [3]): 3380 nM
- Ki (Mu-type opioid receptor [7]): > 100000 nM
- EC50 (Mu-type opioid receptor [1]): 100 nM
- IC50 [8]: > 100000 nM
- IC50 [9]: 1100 nM

SMILES: Cc1nn(-c2cccc(Cl)c2)c2c1C(=O)CC(C)(C)C2
- EC50 (Mu-type opioid receptor [1]): > 100000 nM
